≈ marks a conversion by molar mass, not a printed value.
Assays:
C. neoformans ATCC90113 = assay: in vitro antifungal activity; type: cell-based, Cryptococcus neoformans; details: Cryptococcus neoformans; for IC50: ATCC90113, read-out: C. neoformans IC50; for MFC: ATCC90113, read-out: C. neoformans MFC; for MIC: ATCC90113, read-out: C. neoformans MIC
How it was run: (§1)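 Modified NCCLS broth method in Sabouraud dextrose. Inoculum set by OD630 to 1.5 × 10^3 CFU/mL. Test compound serially diluted in 20% DMSO/saline, duplicate wells, up to 20 μg/mL. Incubated 70–74 h at 35 °C; 530 nm read before and after. IC50 is 50% growth inhibition; MIC is no detectable growth. MFC from clear wells subcultured on agar. Amphotericin B control.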

SA (ATCC29213) = assay: in vitro antibacterial activity; type: cell-based; details: Staphylococcus aureus; for IC50: ATCC29213, read-out: IC50 (concentration that affords 50% growth inhibition), SA; for MBC: ATCC29213, read-out: MBC (minimum bactericidal concentration), SA; for MIC: ATCC29213, read-out: MIC, SA
How it was run: (§2)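 Test compound serially diluted in 20% DMSO/saline and plated in duplicate, up to 20 μg/mL. Inoculum in cation-adjusted Mueller–Hinton broth, pH 7.3, set by OD630 to 5 × 10^5 CFU/mL. Incubated 16–20 h at 35 °C; 530 nm read before and after. IC50 is 50% growth inhibition; MIC is no detectable growth. MBC from clear wells subcultured on agar. Ciprofloxacin control.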

P. falciparum (D6) = assay: in vitro antimalarial activity, plasmodial LDH; type: cell-based, Plasmodium falciparum; details: Plasmodium falciparum, D6, 72 h, read-out: P. falciparum (D6) IC50
[1] = system: M. intracellulare (ATCC23068); assay: in vitro antibacterial activity, modified alamarBlue procedure; type: cell-based, Mycobacterium intracellulare; details: Mycobacterium intracellulare; for IC50: ATCC23068, read-out: IC50 (concentration that affords 50% growth inhibition), M. intracellulare; for MBC: ATCC23068, read-out: MBC (minimum bactericidal concentration), M. intracellulare; for MIC: ATCC23068, read-out: MIC, M. intracellulare
How it was run: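 Modified alamarBlue microplate method. Test compound serially diluted in 20% DMSO/saline, duplicate wells, up to 20 μg/mL. Inoculum 2.0 × 10^6 CFU/mL in Middlebrook 7H9 with OADC, pH 7.3, containing 5% alamarBlue. Incubated 70–74 h at 37 °C, 10% CO2; fluorescence 544ex/590em read before and after. MIC: no blue-to-pink change. MBC by subculturing blue wells on agar. Ciprofloxacin control.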

C. albicans ATCC90028 = assay: in vitro antifungal activity; type: cell-based, Candida albicans; details: Candida albicans; for IC50: ATCC90028, read-out: C. albicans IC50; for MFC: ATCC90028, read-out: C. albicans MFC; for MIC: ATCC90028, read-out: C. albicans MIC
How it was run: as §1

P. falciparum (W2) = assay: in vitro antimalarial activity, plasmodial LDH; type: cell-based, Plasmodium falciparum; details: Plasmodium falciparum, W2, 72 h, read-out: P. falciparum (W2) IC50, CQ-resistant W2 strain, 72 h
How it was run: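 P. falciparum-infected erythrocytes (2% parasitemia, 2% hematocrit) in RPMI 1640 with 10% human serum and 60 μg/mL amikacin. Exposed to test compound dilutions for 72 h at 37 °C under 90% N2/5% O2/5% CO2. LDH measured with Malstat reagent (30 min, room temperature), then NBT/PES for 1 h in the dark, stopped with 5% acetic acid, read at 650 nm. IC50 from dose-response curves.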

[2] = system: SK-MEL, KB, BT-549, SK-OV-3, VERO and LLC-PK1 cells; assay: cytotoxicity, neutral red uptake assay; type: cell-based, mammalian; details: highest test concentration 4760 ng/mL
How it was run: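 Cells seeded at 25 000/well and allowed 24 h to reach confluence. Test compound was then added and incubated 48 h. Viable cells were counted by a modified neutral red uptake method. The panel was four human cancer lines and two noncancerous mammalian kidney lines. Doxorubicin served as positive control and DMSO as negative control.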

MRSA (ATCC33591) = assay: in vitro antibacterial activity; type: cell-based, methicillin-resistant Staphylococcus aureus; details: Staphylococcus aureus, ATCC33591|MRSA, read-out: MIC, MRSA
How it was run: as §2

A. fumigatus ATCC 90906 = assay: in vitro antifungal activity; type: cell-based, Aspergillus fumigatus; details: Aspergillus fumigatus; for IC50: ATCC90906, read-out: A. fumigatus IC50; for MFC: ATCC90906, read-out: A. fumigatus MFC; for MIC: ATCC90906, read-out: A. fumigatus MIC
How it was run: as §1

[3] = system: L. donovani promastigotes; assay: in vitro antileishmanial activity, alamarBlue assay; type: cell-based, Leishmania donovani; details: 48 h; for IC50: read-out: L. donovani IC50, promastigotes, 48 h

Compound	IC50 (C. neoformans ATCC90113) [µg/mL]	MFC (C. neoformans ATCC90113) [µg/mL]	MIC (C. neoformans ATCC90113) [µg/mL]	IC50 (SA (ATCC29213)) [µg/mL]	MBC (SA (ATCC29213)) [µg/mL]	MIC (SA (ATCC29213)) [µg/mL]	IC50 (P. falciparum (D6)) [µg/mL]	IC50 [1] [µg/mL]	MBC [1] [µg/mL]	MIC [1] [µg/mL]	IC50 (C. albicans ATCC90028) [µg/mL]	MFC (C. albicans ATCC90028) [µg/mL]	MIC (C. albicans ATCC90028) [µg/mL]	IC50 (P. falciparum (W2)) [µg/mL]	cytotoxicity CTX [2]	MIC (MRSA (ATCC33591)) [µg/mL]	IC50 (A. fumigatus ATCC 90906) [µg/mL]	MFC (A. fumigatus ATCC 90906) [µg/mL]	MIC (A. fumigatus ATCC 90906) [µg/mL]	other results
CCCCCCCOc1c(OC)cc(NC(C)CCCNC(=O)C(N)CCCN)c2nc(C(C)(C)C)ccc12 (stereo not shown) [compound 110, 2,5-Diamino-N-(4-(2-tert-butyl-5-(heptyloxy)-6-methoxyquinolin-8-ylamino)-pentyl)pentanamide]	> 20	> 20	> 20	> 20	> 20	> 20	3.2 (≈ 5.88 µM)	> 20	> 20	> 20	> 20	> 20	> 20	1.6 (≈ 2.94 µM)	NC (NC, not cytotoxic up to 4760 ng/mL (4.76 μg/mL))	> 20	> 20	> 20	> 20	
CCCCCCCOc1c(OC)cc(NC(C)CCCNC(=O)C(N)CCCCN)c2nc(C(C)(C)C)ccc12 (stereo not shown) [compound 109, 2,6-Diamino-N-(4-(2-tert-butyl-5-(heptyloxy)-6-methoxyquinolin-8-ylamino)-pentyl)hexanamide]	> 20	> 20	> 20	> 20	> 20	> 20	0.8 (≈ 1.43 µM)	> 20	> 20	> 20	> 20	> 20	> 20	0.68 (≈ 1.22 µM)	NC (NC, not cytotoxic up to 4760 ng/mL (4.76 μg/mL))	> 20	> 20	> 20	> 20	
O=C(O)c1cn(C2CC2)c2cc(N3CCNCC3)c(F)cc2c1=O [ciprofloxacin, reference compound]				0.13 (≈ 0.392 µM)	1 (≈ 3.02 µM)	0.5 (≈ 1.51 µM)		0.28 (≈ 0.845 µM)	1 (≈ 3.02 µM)	0.5 (≈ 1.51 µM)						0.25 (≈ 0.754 µM)				
N=C(N)c1ccc(OCCCCCOc2ccc(C(=N)N)cc2)cc1 [pentamidine, reference compound]																				IC50 ([3]; Leishmania donovani): 1.4 µg/mL (≈ 4.11 µM); L. donovani IC50 ([3]; promastigotes): 1.1 µg/mL
CCCCCOc1c(OC)cc(NC(C)CCCNC(=O)C(N)CCCN)c2nc(C(C)(C)C)ccc12 (stereo not shown) [compound 93, 2,5-Diamino-N-(4-(2-tert-butyl-6-methoxy-5-(pentyloxy)quinolin-8-ylamino)-pentyl)pentanamide]	10.1 (≈ 19.6 µM)	> 20	> 20	> 20	> 20	> 20	1 (≈ 1.94 µM)	8.99 (≈ 17.4 µM)	> 20	> 20	> 20	> 20	> 20	0.87 (≈ 1.69 µM)	NC (NC, not cytotoxic up to 4760 ng/mL (4.76 μg/mL))	> 20	> 20	> 20	> 20	
C[C@@H]1[C@H](O)[C@@H](C)/C=C/C=C/C=C/C=C/C=C/C=C/C=C/[C@H](O[C@@H]2O[C@H](C)[C@@H](O)[C@H](N)[C@@H]2O)C[C@@H]2O[C@](O)(C[C@@H](O)C[C@@H](O)[C@H](O)CC[C@@H](O)C[C@@H](O)CC(=O)O[C@H]1C)C[C@H](O)[C@H]2C(=O)O [amphotericin B (AMP), amphotericin B, reference compound]	0.3 (≈ 0.325 µM)	0.63 (≈ 0.682 µM)	0.63 (≈ 0.682 µM)								0.17 (≈ 0.184 µM)	1.25 (≈ 1.35 µM)	0.63 (≈ 0.682 µM)				0.68 (≈ 0.736 µM)	2.5 (≈ 2.71 µM)	1.25 (≈ 1.35 µM)	IC50 ([3]; Leishmania donovani): 0.1 µg/mL (≈ 0.108 µM); IC90 ([3]; Leishmania donovani, read-out: L. donovani IC90, promastigotes, 48 h): 0.3 µg/mL (≈ 0.325 µM)
CCCCCCOc1c(OC)cc(NC(C)CCCNC(=O)C(N)CCCN)c2nc(C(C)(C)C)ccc12 (stereo not shown) [compound 100, 2,5-Diamino-N-(4-(2-tert-butyl-5-(hexyloxy)-6-methoxyquinolin-8-ylamino)-pentyl)pentanamide]	> 20	> 20	> 20	> 20	> 20	> 20	0.86 (≈ 1.62 µM)	9.34 (≈ 17.6 µM)	> 20	> 20	> 20	> 20	> 20	0.73 (≈ 1.38 µM)	NC (NC, not cytotoxic up to 4760 ng/mL (4.76 μg/mL))	> 20	> 20	> 20	> 20	
CCCCOc1c(OC)cc(NC(C)CCCN)c2nc(C(C)(C)C)ccc12 (stereo not shown) [compound 45, N^4-(5-Butoxy-2-tert-butyl-6-methoxyquinolin-8-yl)pentane-1,4-diamine]	> 20	> 20	> 20	> 20	> 20	> 20	> 4.76	> 20	> 20	> 20	> 20	> 20	> 20	3.3 (≈ 8.51 µM)	NC (NC, not cytotoxic up to 4760 ng/mL (4.76 μg/mL))	> 20	> 20	> 20	> 20	
CCCCOc1c(OC)cc(NC(C)CCCNC(=O)C(N)CCCCN)c2nc(C(C)(C)C)ccc12 (stereo not shown) [compound 90, 2,6-Diamino-N-(4-(5-butoxy-2-tert-butyl-6-methoxyquinolin-8-ylamino)pentyl)-hexanamide]	> 20	> 20	> 20	> 20	> 20	> 20	4.7 (≈ 9.11 µM)	> 20	> 20	> 20	> 20	> 20	> 20	2.9 (≈ 5.62 µM)	NC (NC, not cytotoxic up to 4760 ng/mL (4.76 μg/mL))	> 20	> 20	> 20	> 20	
CCCCOc1c(OC)cc(NC(C)CCCNC(=O)C(N)CCCN)c2nc(C(C)(C)C)ccc12 (stereo not shown) [compound 91, 2,5-Diamino-N-(4-(5-butoxy-2-tert-butyl-6-methoxyquinolin-8-ylamino)pentyl)-pentanamide]	> 20	> 20	> 20	> 20	> 20	> 20	2.8 (≈ 5.58 µM)	> 20	> 20	> 20	> 20	> 20	> 20	1.3 (≈ 2.59 µM)	NC (NC, not cytotoxic up to 4760 ng/mL (4.76 μg/mL))	> 20	> 20	> 20	> 20	
C[C@@H]1CC[C@H]2[C@@H](C)C(=O)O[C@@H]3O[C@@]4(C)CC[C@@H]1[C@]32OO4 [ART, artemisinin, reference compound]														0.009 (≈ 0.0319 µM)						

Reference: publication PMC6045484 (ACS Omega, 2018)
